SUMO1 PPI mod – modulators of human SUMO1-mediated protein-protein interactions; AID 602429; inhibition, % at 20 µM; SUMO1 binding to a labelled peptide, TR-FRET, 1 h; 0.33% of 360,000 active; in the data active = inhibition above about 37%
LMPTP block – LMPTP (human) inhibition | P24666 | recombinant LMPTP-A, OMFP fluorogenic substrate, fluorescence intensity | inhibition, % at 20 µM | 0.22% of 360,000 active | AID 651560;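 active = compounds that cut the enzyme signal by at least half of the control window in the single-dose screen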
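Buffer or medium: Bis-Tris pH 6.0, DTT, detergent; Assay system: LMPTP-A enzyme; Quantity: 0.625 nM enzyme; Detection: endpoint fluorescence intensity; Times: 50 min dark incubation at room temperature; Controls: substrate-only low control, DMSO enzyme-plus-substrate high control; Doses: single 20 µM dose; Read-out: percent inhibition versus substrate-only and uninhibited controls; Reagent: 400 µM OMFP.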
STEP inh – STEP (human) phosphatase inhibition | P54829 | 0.25% of 360,000 active | recombinant STEP, OMFP fluorogenic substrate, fluorescence | AID 588621 | inhibition, % at 20 µM;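 active = inhibition at 20 µM, scaled per plate between control wells, above about 37%, limit read from the data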
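System: STEP phosphatase, cell-free reaction; Buffer or medium: Bis-Tris pH 6.0 buffer with DTT, detergent; Incubation: 20 min at room temperature, dark; Measured by: fluorescence, 480/540 nm.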
Scp1 inh – blocks human Scp-1 phosphatase activity; Q9GZU7; Recombinant Scp1, phosphopeptide, malachite green phosphate absorbance; inhibition, % at 20 µM; 0.88% of 340,000 active;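 active = inhibition above about 50% at 20 µM, limit read from the data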
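System: truncated SCP-1 phosphatase (76-261aa); medium: Tris acetate buffer pH 5.5 with MgCl2 and Tween-20; incubation: 45 min room-temperature reaction, 5 min colour, 30 min stabiliser; compound: single 20 µM dose, 1% DMSO; reagent: Phosphorylated 17-residue peptide substrate; read-out: % inhibition at 20 µM; technique: colorimetric free-phosphate detection, absorbance 630 nm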
DNMT1 block – DNMT1 (human) enzyme inhibition | 0.83% of 360,000 active | DNMT1 molecular beacon, Hinp1I cleavage, fluorescence | inhibition (reported as % activation of signal), % at 10 µM | P26358; in the data active = inhibition above about 50%
NadD inh – NadD (S. aureus) enzyme inhibition | inhibition, % at 20 µM | purified NadD enzyme, colorimetric absorbance read-out | 0.78% of 360,000 active; in the data active = inhibition above about 26%
NadD inh conf – NadD (S. aureus) inhibition, single concentration confirmation; purified S. aureus NadD, colorimetric enzyme assay; inhibition, % at 20 µM; shares compounds with NadD inh; AID 624309; 13% of 2,000 active; in the data active = inhibition mostly above about 42%, no sharp cut-off; inactive = mostly below about 42%
Numbers stand for hits; . = inactive; / = no result shown. Compounds with a hit are over-represented: about 2.4% of the library has one in this group of screens.

SMILES	SUMO1 PPI mod	LMPTP block	STEP inh	Scp1 inh	DNMT1 block	NadD inh	NadD inh conf
S=c1nc[nH]c2c1sc1nc(-c3ccccc3)c3c(c12)CCCC3	.	.	.	.	.	40.0	.
COc1ccc(-c2noc(COC(=O)c3ccco3)n2)cc1OC	.	.	.	.	.	.	/
Cc1ccc(NC(=O)N(Cc2ccc3c(c2)OCO3)Cc2cc3cc4c(cc3[nH]c2=O)OCCO4)cc1	.	.	.	.	.	34	.
Cc1ccc(NCc2nnc(SCC(=O)c3ccccc3)n2Cc2ccco2)c(C)c1	.	.	.	.	.	25	57
Cc1ccc([N+](=O)[O-])cc1S(=O)(=O)Nc1ccc(-c2ccc(N3CCCC3)nn2)cc1	.	.	.	.	.	38	.
CC(=O)Nc1ccc(NC(=O)c2cccc(-c3cc4ccccc4oc3=O)c2)cc1	.	.	.	.	.	.	/
CCOc1cc(/C=C2/C(=O)N(c3ccccc3)N=C2C)ccc1OC(=O)c1ccco1	.	.	.	.	.	.	/
CN(C)C(=O)CSc1nc2ccc(N3C(=O)c4ccccc4C3=O)cc2s1	.	.	.	.	.	.	/
Oc1cccc(-c2sc3ccccc3c2-c2ccc(OCCN3CCCCC3)cc2)c1	.	.	/	/	/	.	/
Nc1cccc2c(=O)c3ccccc3[nH]c12	.	.	.	.	.	29	.

Assay outcomes deposited in PubChem by Sanford-Burnham Center for Chemical Genomics.
